Assay results published in ChEMBL document CHEMBL1150789, “Antiplasmodial activity of aryltetralone lignans from Holostylis reniformis” (Antimicrob Agents Chemother, 2007).

Columns and labels:
[1] = Toxicity against human HepG2A16 cells assessed as cell death at 450 ug/ml by MTT method; format: cell-based
Plasmodium falciparum = assay: Antiplasmodial activity growth inhibition of chloroquine-resistant Plasmodium falciparum BHz 26/86 after 72 hrs; format: functional, organism-based; conditions: BHz 26/86, 72 h
How it was run: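 Chloroquine-resistant Amazon isolate in continuous culture on human AB+ or A+ erythrocytes, RPMI 1640 + 10% human serum. Sorbitol-synchronized trophozoites at 1–2% parasitemia, 2.5% hematocrit. Compounds in 0.02% Tween 20, tested at 0.02 to 20 μM, 37°C. Growth inhibition versus drug-free control from blinded smear reading. IC50/IC90 by linear interpolation. Triplicate, three repeats.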

| SMILES | Activity [1] [%] | IC50 (Plasmodium falciparum) [nM] | IC90 (Plasmodium falciparum) [nM] |
| --- | --- | --- | --- |
| COc1ccc([C@@H]2c3cc(OC)c(OC)cc3C(=O)[C@@H](C)[C@H]2C)cc1OC | 30 | 630 | 2610 |
| COc1cc2c(cc1OC)[C@@H](c1ccc3c(c1)OCO3)[C@@H](C)[C@H](C)C2=O | 30 | 260 | 3350 |
| COc1ccc([C@@H]2c3cc(OC)c(OC)cc3C(=O)[C@H](C)[C@H]2C)cc1OC | 30 | 200 | 3000 |
| COc1ccc([C@@H]2c3cc(OC)c(OC)cc3C(=O)[C@@H](C)[C@@H]2C)cc1OC | 30 | 320 | 4600 |
| CCN(CC)CCCC(C)Nc1ccnc2cc(Cl)ccc12 (centres undefined) [CHLOROQUINE] |  |  | 700 |
| COc1ccc([C@@H]2c3cc4c(cc3C(=O)[C@@H](C)[C@H]2C)OCO4)cc1OC | 30 | 8000 | 19700 |
| COc1cc2c(cc1OC)[C@@H](c1ccc3c(c1)OCO3)[C@H](C)[C@H](C)C2=O | 30 | > 140000 | > 140000 |
